From ChEMBL document CHEMBL4400536, “Design and synthesis of aminothiazole based Hepatitis B Virus (HBV) capsid inhibitors” (Eur J Med Chem, 2019)
Activity calls are given as the source filed them. No cut-off for these calls is given here.

How the values were obtained:
[1] = biological target: Core antigen (Hepatitis B virus) (UniProt Q03732); experiment: Inhibition of dimerization of HA-tagged Hepatitis B Virus capsid (HBVcAg-C155-239) expressed in HEK293T cells at 50 to 100 uM after 48 hrs by co-immunoprecipitation assay; type: cell-based
Chain of Core antigen (Hepatitis B virus) (Q03732 as listed by the source): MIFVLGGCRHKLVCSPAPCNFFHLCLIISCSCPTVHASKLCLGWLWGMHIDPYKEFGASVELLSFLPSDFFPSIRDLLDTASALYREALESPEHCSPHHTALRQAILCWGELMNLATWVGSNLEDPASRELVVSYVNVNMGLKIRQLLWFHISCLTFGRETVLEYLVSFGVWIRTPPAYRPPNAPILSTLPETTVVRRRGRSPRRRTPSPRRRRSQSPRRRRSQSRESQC
How it was run: (§1)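 HEK293T cells were co-transfected with HBc-VN-HA and HBc-VC-FLAG, then treated with DMSO or compound. After 48 h, lysates were co-immunoprecipitated with anti-HA beads and analysed by immunoblot.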

Hepatitis B virus [2] = experiment: Antiviral activity against Hepatitis B virus infected in BALB/c mouse injected with replication-competent HBV DNA plasmid HBV-1.2mer assessed as reduction in viral DNA replication at 30 mg/kg, iv measured after 2 weeks by RT-PCR analysis; type: functional, organism-based
How it was run: (§2)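 BALB/c transgenic mice carrying the replication-competent HBV-1.2mer plasmid were bled at day 0 for HBV DNA copies and randomly split into two groups of 3 males. Each group got 30 mg/kg compound or DMSO by tail vein, every 2 days, for 2 weeks. Blood was then collected. HBV DNA was measured by real-time PCR and HBsAg by ELISA.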

[3] = biological target: Core antigen (Hepatitis B virus) (UniProt Q03732); experiment: Inhibition of aggregation of HBV capsid (1 to 149 residues) expressed in Escherichia coli assessed as induction of abnormal capsid morphology at 0.2 to 50 uM by TEM analysis
How it was run: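 His-tagged Cp149 was expressed in E. coli (IPTG 1 mM), Ni-affinity purified and kept in PBS. Cp149 (10 μM) in 50 mM HEPES pH 7.5 was preincubated 1 h with compound (0.2–50 μM) or DMSO. Assembly was started with NaCl to 50 mM and equilibrated 60 h at 23 °C. Grids were stained with 2% uranyl acetate and viewed by TEM.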

[4] = Acute toxicity in BALB/c mouse assessed as effect on spleen at 500 to 1000 mg/kg, ip measured on day 14 by hematoxylin and eosin staining based assay; type: organism-based; conditions: in vivo
How it was run: (§3)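 Male Balb/c mice, 5 animals, given a single intraperitoneal injection at 0, 500 or 1000 mg/kg. Body weight followed for two weeks. On day 14, blood was taken for hepatic and renal function (AST, ALT, BUN, creatinine). Heart, liver, lung, spleen and kidney were sectioned, HE-stained and examined.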

[5] = Cytotoxicity against human HepG2.2.15 cells; type: cell-based, HepG2 2.2.15
Hepatitis B virus [6] = experiment: Antiviral activity against Hepatitis B virus infected in human […] assessed as reduction in viral DNA replication at 30 mg/kg dosed orthotopically every 3 days for 4 weeks by RT-PCR analysis; type: functional, organism-based
[7] = Hepatic toxicity in BALB/c mouse assessed as effect on AST levels at 500 to 1000 mg/kg, ip measured on day 14; type: organism-based; conditions: in vivo; how it was run: as §3
[8] = Acute toxicity in BALB/c mouse assessed as effect on liver at 500 to 1000 mg/kg, ip measured on day 14 by hematoxylin and eosin staining based assay; type: organism-based; conditions: in vivo; how it was run: as §3
[9] = Acute toxicity in BALB/c mouse assessed as effect on heart at 500 to 1000 mg/kg, ip measured on day 14 by hematoxylin and eosin staining based assay; type: organism-based; conditions: in vivo; how it was run: as §3
[10] = Renal toxicity in BALB/c mouse assessed as effect on BUN levels at 500 to 1000 mg/kg, ip measured on day 14; type: organism-based; conditions: in vivo; how it was run: as §3
[11] = Renal toxicity in BALB/c mouse assessed as effect on CRE levels at 500 to 1000 mg/kg, ip measured on day 14; type: organism-based; conditions: in vivo; how it was run: as §3
[12] = Hepatic toxicity in BALB/c mouse assessed as effect on ALT levels at 500 to 1000 mg/kg, ip measured on day 14; type: organism-based; conditions: in vivo; how it was run: as §3
[13] = Acute toxicity in BALB/c mouse assessed as effect on body weight at 500 to 1000 mg/kg, ip measured after 2 weeks; type: organism-based; conditions: in vivo, 336 h; how it was run: as §3
[14] = biological target: Core antigen (Hepatitis B virus) (UniProt Q03732); experiment: Inhibition of dimerization of HA-tagged Hepatitis B Virus capsid (HBVcAg-N1-154) expressed in HEK293T cells at 50 to 100 uM after 48 hrs by Western blot analysis; type: cell-based
How it was run: (§4)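 HEK293T cells were transfected with HBc-VN-HA or HBc-VC-FLAG and treated with DMSO, 50 or 100 μM compound. After 48 h, lysates were western blotted with anti-HA, anti-FLAG and anti-GAPDH.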

[15] = biological target: Core antigen (Hepatitis B virus) (UniProt Q03732); experiment: Inhibition of GFP-fused Hepatitis B Virus capsid (HBVcAg-VFP-C155-239) expressed in HEK293T cells assessed as reduction in capsid assembly after 48 hrs by fluorescence microscopic analysis; type: cell-based
How it was run: (§5)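 BiFC assay: HBc fused to Venus fragments VN (1–154) and VC (155–239) were co-transfected into 293T cells, then compounds were added. The dose series used 0, 0.5, 5 and 50 μM; SAR used 50 μM as percent inhibition. After 48 h, reconstituted fluorescence was read as mean fluorescent intensity on a plate reader, with fluorescence microscopy images.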

[16] = Acute toxicity in BALB/c mouse assessed as effect on lung at 500 to 1000 mg/kg, ip measured on day 14 by hematoxylin and eosin staining based assay; type: organism-based; conditions: in vivo; how it was run: as §3
[17] = biological target: Core antigen (Hepatitis B virus) (UniProt Q03732); experiment: Inhibition of dimerization of HA-tagged Hepatitis B Virus capsid (HBVcAg-N1-154) expressed in HEK293T cells at 50 to 100 uM after 48 hrs by co-immunoprecipitation assay; type: cell-based; how it was run: as §1
Hepatitis B virus [18] = experiment: Antiviral activity against Hepatitis B virus infected in BALB/c mouse injected with replication-competent HBV DNA plasmid HBV-1.2mer assessed as reduction in HBsAg replication at 30 mg/kg, iv measured after 2 weeks by ELISA; type: functional, organism-based; how it was run: as §2
[19] = biological target: Core antigen (Hepatitis B virus) (UniProt Q03732); experiment: Inhibition of GFP-fused Hepatitis B Virus capsid expressed in HEK293T cells at 50 uM after 48 hrs relative to control; type: cell-based; how it was run: as §5
[20] = biological target: Core antigen (Hepatitis B virus) (UniProt Q03732); experiment: Inhibition of GFP-fused Hepatitis B Virus capsid (HBVcAg-GFP-N1-154) expressed in HEK293T cells assessed as reduction in capsid assembly after 48 hrs by fluorescence microscopic analysis; type: cell-based; how it was run: as §5
[21] = Acute toxicity in BALB/c mouse assessed as effect on kidney at 500 to 1000 mg/kg, ip measured on day 14 by hematoxylin and eosin staining based assay; type: organism-based; conditions: in vivo; how it was run: as §3
Hepatitis B virus [22] = experiment: Antiviral activity against Hepatitis B virus infected in human HepG2.2.15 cells assessed as inhibition of viral replication after 7 days by RT-PCR analysis; type: functional, organism-based
[23] = biological target: Core antigen (Hepatitis B virus) (UniProt Q03732); experiment: Inhibition of dimerization of HA-tagged Hepatitis B Virus capsid (HBVcAg-C155-239) expressed in HEK293T cells at 50 to 100 uM after 48 hrs by Western blot analysis; type: cell-based; how it was run: as §4

O=S(=O)(Nc1ncc(C(Oc2ccc3cc(Br)ccc3c2)c2ccc(Cl)cc2)s1)c1cccc2cccnc12 (centres undefined)
inhibition [1]: Active
Activity (Hepatitis B virus [2]): Active
inhibition [3]: Active
Activity [4]: Non-Toxic
CC50 [5]: > 50 µM
Activity (Hepatitis B virus [6]): Active
Activity [7]: Non-Toxic
Activity [8]: Non-Toxic
Activity [9]: Non-Toxic
Activity [10]: Non-Toxic
Activity [11]: Non-Toxic
Activity [12]: Non-Toxic
Activity [13]: Non-Toxic
inhibition [14]: Active
inhibition [15]: Dose-dependent effect
Activity [16]: Non-Toxic
inhibition [17]: Active
Activity (Hepatitis B virus [18]): Active
inhibition [19]: 63%
inhibition [20]: Dose-dependent effect
Activity [21]: Non-Toxic
inhibition (Hepatitis B virus [22]): Dose-dependent effect
IC50 (Hepatitis B virus [22]; HepG2.2.15, 168 h): 183 nM
inhibition [23]: Active
